Reference: ChEMBL document CHEMBL1126160, “Synthesis and structure-activity relationships of 7-diazabicycloalkylquinolones, including danofloxacin, a new quinolone antibacterial agent for veterinary medicine” (J Med Chem, 1992)
Converted amounts (≈) assume the structure as drawn.

Key:
Assay type in all cases: functional
Salmonella enterica = experiment: In vitro antibacterial activity against aerobically grown Salmonella choleraesuis (58B015)
Staphylococcus aureus = experiment: In vitro antibacterial activity against aerobically grown Staphylococcus aureus (54B004)
Method in brief: (§1)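 Agar dilution MICs. Aerobic strains were tested on brain heart infusion agar and incubated aerobically at 37 °C for 18–20 h.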

[1] = test system: Bordetella bronchiseptica; experiment: In vitro antibacterial activity against aerobically grown Bordetella bronchiseptica (73A009); method in brief: as §1
Clostridium perfringens = experiment: microbe, parasite or virus in culture
[2] = In vitro evaluation for antibacterial activity against anaerobically grown Treponema hyodysenteriae (94A007); conditions: Brachyspira hyodysenteriae
[3] = test system: Actinobacillus pleuropneumoniae; experiment: In vitro antibacterial activity against anaerobically grown Actinobacillus pleuropneumoniae ([…])
Method in brief: (§2)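 Agar dilution MICs. Anaerobic strains were tested on tryptose agar with 5% bovine blood and incubated 48 h at 39 °C in an anaerobe chamber under N2/CO2/H2 (80:10:10).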

Escherichia coli [4] = experiment: Escherichia coli DNA cleavage endpoint value which is the minimum amount required (in micro g/mL) to induce detectable cleavage of supercoiled pBR322 substrate to linear form (gyrase); conditions: read-out: MIC
Method in brief: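 DNA gyrase A and B subunits were purified from E. coli overproducers. About 2 units of holoenzyme were incubated with pBR322 in Tris-HCl pH 7.5 containing MgCl2, spermidine, DTT, 0.2 mM ATP, BSA and tRNA. Drug was added as 2-fold serial dilutions, and reactions ran for 60 min at 25 °C. Reactions were stopped with SDS and proteinase K, then run on agarose and stained with ethidium. The endpoint was the lowest concentration giving detectable linear DNA.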

Trueperella pyogenes = experiment: In vitro antibacterial activity against anaerobically grown Actinomyces pyogenes (14D002); method in brief: as §2
Escherichia coli [5] = experiment: In vitro antibacterial activity against aerobically grown Escherichia coli (51A538); method in brief: as §1
Phocaeicola vulgatus = experiment: In vitro antibacterial activity against anaerobically grown Bacteroides vulgatus (78D029); method in brief: as §2
[6] = In vitro antibacterial activity against Aerobically grown Pasteurella haemolytica (59B018); conditions: Mannheimia haemolytica; method in brief: as §1
Pasteurella multocida = experiment: In vitro antibacterial activity against aerobically grown Pasteurella multocida (59A006); method in brief: as §1

Row | SMILES | MIC (Salmonella enterica) [µg/mL] | MIC (Staphylococcus aureus) [µg/mL] | MIC [1] [µg/mL] | MIC (Clostridium perfringens) [µg/mL] | MIC [2] [µg/mL] | MIC [3] [µg/mL] | minimum concentration inducing gyrase-mediated DNA cleavage (Escherichia coli [4]) [µg/mL] | MIC (Trueperella pyogenes) [µg/mL] | MIC (Escherichia coli [5]) [µg/mL] | MIC (Phocaeicola vulgatus) [µg/mL] | MIC [6] [µg/mL] | MIC (Pasteurella multocida) [µg/mL]
1 | Cl.O.O=C(O)c1cn(CCF)c2c(F)c(N3CCN4CCC3CC4)c(F)cc2c1=O | 0.2 | 0.78 | 6.25 | 0.78 | 6.25 | < 0.05 | 0.19 | 3.13 | 0.39 | 6.25 | < 0.05 | 0.2
2 | C=Cn1cc(C(=O)O)c(=O)c2cc(F)c(N3CCN4CCC3CC4)cc21 | 0.1 (≈ 0.28 µM) | 0.2 (≈ 0.56 µM) | 1.56 (≈ 4.37 µM) | 0.2 (≈ 0.56 µM) | 0.39 (≈ 1.09 µM) | 0.02 (≈ 0.056 µM) | 0.39 | 3.13 (≈ 8.76 µM) | 0.1 (≈ 0.28 µM) | 3.13 (≈ 8.76 µM) | 0.05 (≈ 0.14 µM) | 0.05 (≈ 0.14 µM)
3 | CN1C[C@@H]2C[C@H]1CN2c1c(F)cc2c(=O)c(C(=O)O)cn(-c3ccc(F)cc3F)c2c1F | 0.39 (≈ 0.872 µM) | 0.2 (≈ 0.447 µM) | > 1.56 | 0.39 (≈ 0.872 µM) | > 3.13 | 0.1 (≈ 0.224 µM) | 0.78 | 1.56 (≈ 3.49 µM) | 0.2 (≈ 0.447 µM) | 1.56 (≈ 3.49 µM) | 0.1 (≈ 0.224 µM) | 0.02 (≈ 0.0447 µM)
4 | CN1C2CC[C@@H]1CCN(c1cc3c(cc1F)c(=O)c(C(=O)O)cn3CCF)C2 | > 1.56 | 0.78 (≈ 1.99 µM) | 1.56 (≈ 3.99 µM) | 1.56 (≈ 3.99 µM) | > 3.13 | 0.39 (≈ 0.996 µM) | 3.12 | > 3.13 | 1.56 (≈ 3.99 µM) | > 3.13 | 1.56 (≈ 3.99 µM) | 0.39 (≈ 0.996 µM)
5 | CN1[C@@H]2CC[C@H]1CN(c1c(F)cc3c(=O)c(C(=O)O)cn(C4CC4)c3c1Cl)C2 | 0.78 (≈ 1.92 µM) | 0.39 (≈ 0.961 µM) | > 1.56 | 0.78 (≈ 1.92 µM) | > 3.13 | 0.2 (≈ 0.493 µM) | 1.56 | 3.13 (≈ 7.71 µM) | 0.39 (≈ 0.961 µM) | 0.78 (≈ 1.92 µM) | 0.2 (≈ 0.493 µM) | 0.05 (≈ 0.123 µM)
6 | CN1C2CC[C@@H]1CCN(c1nc3c(cc1F)c(=O)c(C(=O)O)cn3C1CC1)C2 | 0.78 (≈ 2.02 µM) | 0.78 (≈ 2.02 µM) | 0.78 (≈ 2.02 µM) | 0.78 (≈ 2.02 µM) | 3.13 (≈ 8.1 µM) | 0.2 (≈ 0.518 µM) | 3.12 | > 3.13 | 0.39 (≈ 1.01 µM) | > 3.13 | 0.39 (≈ 1.01 µM) | 0.1 (≈ 0.259 µM)
7 | CNn1cc(C(=O)O)c(=O)c2cc(F)c(N3CCN4CCC3CC4)cc21 | 1.56 (≈ 4.33 µM) | 1.56 (≈ 4.33 µM) | 12.5 (≈ 34.7 µM) | 0.78 (≈ 2.16 µM) | 3.13 (≈ 8.69 µM) | < 0.05 | 1.56 | 6.25 (≈ 17.3 µM) | 0.39 (≈ 1.08 µM) | > 25 | 0.1 (≈ 0.277 µM) | 0.1 (≈ 0.277 µM)
8 | O=C(O)c1cn(-c2ccc(F)cc2)c2c(F)c(N3C[C@@H]4C[C@H]3CN4)c(F)cc2c1=O | 0.2 (≈ 0.481 µM) | 0.78 (≈ 1.88 µM) | > 1.56 | 0.2 (≈ 0.481 µM) | 0.78 (≈ 1.88 µM) | 0.1 (≈ 0.241 µM) | 0.78 | > 3.13 | 0.1 (≈ 0.241 µM) | > 3.13 | 0.1 (≈ 0.241 µM) | 0.1 (≈ 0.241 µM)
9 | CN1[C@@H]2CC[C@H]1CN(c1c(F)cc3c(=O)c(C(=O)O)cn(CCF)c3c1F)C2 | 1.56 (≈ 3.95 µM) | 1.56 (≈ 3.95 µM) | 6.25 (≈ 15.8 µM) | 0.78 (≈ 1.97 µM) | > 3.13 | 0.39 (≈ 0.986 µM) | 0.39 | > 3.13 | 0.78 (≈ 1.97 µM) | > 3.13 | 0.78 (≈ 1.97 µM) | 0.39 (≈ 0.986 µM)
10 | CCn1cc(C(=O)O)c(=O)c2cc(F)c(N3CC[C@H]4CCC(C3)N4C)c(F)c21 | 1.56 (≈ 3.99 µM) | 0.78 (≈ 1.99 µM) | 1.56 (≈ 3.99 µM) | 3.13 (≈ 8 µM) | > 3.13 | 0.78 (≈ 1.99 µM) | 3.12 | > 3.13 | 0.39 (≈ 0.996 µM) | > 3.13 | 0.78 (≈ 1.99 µM) | 0.2 (≈ 0.511 µM)
11 | CN1C[C@@H]2C[C@H]1CN2c1nc2c(cc1F)c(=O)c(C(=O)O)cn2-c1ccc(F)cc1 | 0.2 (≈ 0.485 µM) | 0.2 (≈ 0.485 µM) | > 1.56 | 0.39 (≈ 0.946 µM) | 3.13 (≈ 7.59 µM) | 0.1 (≈ 0.242 µM) | 1.56 | > 3.13 | 0.2 (≈ 0.485 µM) | 3.13 (≈ 7.59 µM) | 0.05 (≈ 0.121 µM) | 0.02 (≈ 0.0485 µM)
12 | O=C(O)c1cn(-c2ccc(F)cc2)c2cc(N3CCN4CCCC3C4)c(F)cc2c1=O (configuration not stated) | 0.2 (≈ 0.47 µM) | 0.1 (≈ 0.235 µM) | 1.56 (≈ 3.67 µM) | 0.2 (≈ 0.47 µM) | 0.2 (≈ 0.47 µM) | 0.05 (≈ 0.118 µM) | 0.78 | 3.13 (≈ 7.36 µM) | 0.1 (≈ 0.235 µM) | 0.39 (≈ 0.917 µM) | 0.05 (≈ 0.118 µM) | 0.01 (≈ 0.0235 µM)
13 | CN1[C@@H]2CC[C@H]1CN(c1cc3c(cc1F)c(=O)c(C(=O)O)cn3C)C2 | 3.13 (≈ 9.06 µM) | 0.2 (≈ 0.579 µM) | > 25 | 1.56 (≈ 4.52 µM) | 0.78 (≈ 2.26 µM) | 0.78 (≈ 2.26 µM) | 3.12 | 3.13 (≈ 9.06 µM) | 3.13 (≈ 9.06 µM) | 12.5 (≈ 36.2 µM) | 0.2 (≈ 0.579 µM) | 0.78 (≈ 2.26 µM)
14 | O=C(O)c1cn(C2CC2)c2c(F)c(N3C[C@@H]4C[C@H]3CN4)c(F)cc2c1=O | 0.01 (≈ 0.0277 µM) | 0.39 (≈ 1.08 µM) | 0.39 (≈ 1.08 µM) | 0.05 (≈ 0.138 µM) | 1.56 (≈ 4.32 µM) | < 0.005 | 0.09 | 0.39 (≈ 1.08 µM) | 0.01 (≈ 0.0277 µM) | 1.56 (≈ 4.32 µM) | 0.005 (≈ 0.0138 µM) | 0.005 (≈ 0.0138 µM)
15 | CCn1cc(C(=O)O)c(=O)c2cc(F)c(N3C[C@H]4CCC[C@@H](C3)N4C)cc21 | 1.56 (≈ 4.18 µM) | 0.1 (≈ 0.268 µM) | 6.25 (≈ 16.7 µM) | 0.39 (≈ 1.04 µM) | 6.25 (≈ 16.7 µM) | 0.2 (≈ 0.536 µM) | 3.12 | 6.25 (≈ 16.7 µM) | 1.56 (≈ 4.18 µM) | 1.56 (≈ 4.18 µM) | 0.1 (≈ 0.268 µM) | 0.78 (≈ 2.09 µM)
16 | CN1C[C@@H]2C[C@H]1CN2c1c(F)cc2c(=O)c(C(=O)O)cn(-c3ccc(F)cc3)c2c1F | 0.39 (≈ 0.908 µM) | 0.39 (≈ 0.908 µM) | > 1.56 | 0.39 (≈ 0.908 µM) | 1.56 (≈ 3.63 µM) | 0.05 (≈ 0.116 µM) | 0.39 | > 3.13 | 0.2 (≈ 0.466 µM) | 3.13 (≈ 7.29 µM) | 0.2 (≈ 0.466 µM) | 0.02 (≈ 0.0466 µM)
